Sampled rows, rich in hits. Any-hit rate of the full collection: about 3.6%.
Wnt act – Wnt/beta-catenin pathway activators, primary screen, cell-based, plate reader, single point; Wnt/beta-catenin reporter cell assay, activator; activation, % at 9.35 µM; 300,000 tested, 1.2% active; AID 743398, 2014; in the data active = activation above about 30%, passing the limit was not always enough
SR-BI uptake up – activators of SR-BI mediated DiI-HDL uptake, primary screen, ldlA[mSR-BI] CHO cells, DiI fluorescence. activation, % at 12.5 µM. 320,000 tested, 0.096% active. 3 h; 100 = double the neutral-control signal;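 active = mean replicate activation of at least 60% and every replicate at or above 60%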
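Material: SR-BI-overexpressing, LDLR-lacking CHO cells | Dosing: Single compound concentration, delivered by pin transfer | Probe or stimulus: Labelled HDL, 10 µg/mL | Signal: Bottom-read cell fluorescence after medium removal, ex 550/em 595 nm | Schedule: 3 h, 37 °C | Evaluation: HDL uptake via cellular fluorescence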
HSF1 activator – HSF-1 activators, primary screen, NIH3T3-HGL cells, MG132 stress, luminescence, single point; activation, % at 9 µM; NIH3T3-HGL HSF-1 luciferase reporter, 8 h; 100% = twice DMSO control signal; 300,000 tested, 1.7% active;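 active = mean replicate activation of at least 50% with a set share of replicates each reaching 50%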
MITF TRPM1 HTS – activators of MITF-driven TRPM1 promoter reporter, primary screen, cell-based, SK-MEL-5, luciferase, single point. SK-MEL-5 TRPM1-promoter luciferase, 24 h; % of positive control, neutral wells = 0. 300,000 tested, 0.75% active. activation, % at 12.5 µM;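 active = mean activation of at least 80% with every replicate also reaching 80%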
SR-BI DiI inh – inhibitors of SR-BI mediated HDL lipid uptake, primary screen, ldlA[mSR-BI] cells, fluorescence, single point; 320,000 tested, 0.96% active; ldlA[mSR-BI] CHO cells, DiI-HDL uptake fluorescence, 3 h; inhibition, % at 12.5 µM;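 active = mean replicate inhibition of at least 70% and a set share of replicates each scoring 70 or more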
Target sequence (Q61009 whole entry, looked up): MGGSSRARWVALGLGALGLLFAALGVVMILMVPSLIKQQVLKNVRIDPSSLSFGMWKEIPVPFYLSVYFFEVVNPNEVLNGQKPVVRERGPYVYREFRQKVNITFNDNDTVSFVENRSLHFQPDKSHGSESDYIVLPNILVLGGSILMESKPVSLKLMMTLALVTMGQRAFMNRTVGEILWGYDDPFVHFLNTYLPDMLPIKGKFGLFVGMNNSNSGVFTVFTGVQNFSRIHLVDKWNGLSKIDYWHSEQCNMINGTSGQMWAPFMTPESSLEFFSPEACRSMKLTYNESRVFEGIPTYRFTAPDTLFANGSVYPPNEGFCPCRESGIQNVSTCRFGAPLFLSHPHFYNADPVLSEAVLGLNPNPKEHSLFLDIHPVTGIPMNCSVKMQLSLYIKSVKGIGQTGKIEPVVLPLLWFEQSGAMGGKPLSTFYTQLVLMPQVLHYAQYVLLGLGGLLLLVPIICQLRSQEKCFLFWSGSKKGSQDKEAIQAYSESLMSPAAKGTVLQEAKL
DiI quencher – DiI fluorescence quenching in cell-free counter-screen. cell-free DiI-HDL fluorescence quenching, 30 min. AC50, µM (series often up to 35 µM). 470 tested, 20% active. shares compounds with SR-BI DiI inh;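 active = quenching, a falling signal, with AC50 below a set limit tied to the top valid dose, actives reach about 32 µM in these data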
Each line names hits and unclear results; the compound was inactive in the other large screens (follow-up assays come after a bar, where shown).

COC(=O)C1=C(C(=O)OC)SC2(S1)C(C(=O)OC)=C(C(=O)OC)Sc1c2ssc1=O	none (no result: HSF1 activator)
Cc1ccc2c(c1)Oc1ccccc1N=C2	none (no result: SR-BI uptake up, HSF1 activator, MITF TRPM1 HTS, SR-BI DiI inh)
Cc1cccc(N=Nc2ccc(N(C)C)cc2)c1	Wnt act 49.3
O=C(N/N=C/c1c(O)n(C2CC2)c(=S)[nH]c1=O)c1ccccc1O	SR-BI DiI inh 92.3
COC(=O)c1cn(C(=O)c2cccc3ccccc23)c2ccccc12	SR-BI DiI inh 73 | DiI quencher inactive
O=[N+]([O-])c1ccc(N2CCNCC2)c(Cl)c1	SR-BI DiI inh 78.2
CCCCCCCCn1sccc1=O	none (no result: HSF1 activator)
OCC1(CO)COC(c2cccnc2)N1 (stereo not drawn)	HSF1 activator 66.0 (no result: Wnt act, MITF TRPM1 HTS)
O=C(N/N=C/c1c(O)n(Cc2ccc(F)cc2)c(=O)[nH]c1=O)c1ccccc1	SR-BI DiI inh 75 (no result: MITF TRPM1 HTS)
O=C1NC(=O)N(c2ccccc2)C(=O)/C1=C/C=C/c1ccco1	none (no result: SR-BI uptake up, SR-BI DiI inh)
CCn1c(=O)cc(SCC(=O)N2CCC3(CC2)OCCO3)c2ccccc21	HSF1 activator 68.3 (no result: Wnt act)
O=C(c1cc([N+](=O)[O-])ccc1N1CCNCC1)N1CCOCC1	none
CN1C2CCC1C(C(=O)Oc1ccccc1)C(c1ccc(Cl)cc1)C2 (stereo not drawn)	none (no result: SR-BI uptake up, HSF1 activator, MITF TRPM1 HTS, SR-BI DiI inh)
O=[N+]([O-])c1ccc(Nc2ccccc2)cc1	none
CC(=O)c1ccc2c(c1)C1C(Cl)C(Sc3ccccc3[N+](=O)[O-])CC1C(c1ccccc1[N+](=O)[O-])N2 (stereo not drawn)	SR-BI DiI inh 73.1
CC1CCN(C(CC(=O)c2ccccc2)C(=O)c2ccccc2)CC1 (stereo not drawn)	Wnt act 50.6 (no result: HSF1 activator)
CC[C@]12CCN(CC3(O)CC3)C(Cc3ccc(O)cc31)C2(C)C	none (no result: SR-BI uptake up, HSF1 activator, MITF TRPM1 HTS, SR-BI DiI inh)
CC/C(CC(c1ccccc1)c1c(O)c2ccccc2oc1=O)=N\NC(N)=S (stereo not drawn)	SR-BI DiI inh 80 (no result: Wnt act)
COc1ccc(NC(=O)C2C3CCC(O3)C2C(=O)O)c(OC)c1 (stereo not drawn)	none | DiI quencher inactive
O=c1[nH]c(=S)n(C2CC2)c(O)c1C=NCc1ccc(F)cc1	Wnt act inconclusive
COC1CC=C2CCN3CCC4=C(CC(=O)OC4)C23C1 (stereo not drawn)	none (no result: SR-BI uptake up, HSF1 activator, MITF TRPM1 HTS, SR-BI DiI inh)
COc1ccc(C(CNC(=O)Cc2ccc(Cl)c(Cl)c2)N2CCCCC2)cc1 (stereo not drawn)	none
COC(=O)C1=C(c2cccc(OCc3ccccc3)c2)C[C@@H]2CC[C@H]1N2C(=O)NCc1ccccc1OC	none (no result: HSF1 activator)
CN(C)c1ccccc1	none (no result: SR-BI uptake up, HSF1 activator, MITF TRPM1 HTS, SR-BI DiI inh)
O=C(C1CC(c2ccc(Cl)c(Cl)c2)=NO1)N1CCC2(CC1)OCCO2 (stereo not drawn)	MITF TRPM1 HTS 116.8 (no result: Wnt act)

From PubChem BioAssay
